Data: ChEMBL document CHEMBL4382264, “Melanogenesis-Inhibitory and Cytotoxic Activities of Triterpene Glycoside Constituents from the Bark of Albizia procera” (J Nat Prod, 2018)

Columns and labels:
B16-F10 [1] = assay: Selectivity index, ratio of compound effect for cytotoxicity against non-stimulated mouse B16F10 cells assessed as cell viability at 10 uM to compound effect for inhibition of alpha-MSH-stimulated melanogenesis in mouse B16F10 cells assessed as melanin content at 10 uM
B16-F10 [2] = assay: Inhibition of alpha-MSH-stimulated melanogenesis in mouse B16F10 cells assessed as melanin content at 100 uM measured after 48 hrs relative to control; format: functional; set-up: scale not given: the % may be the effect or the level left
How it was run: (§1)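 B16F10 cells treated with test sample plus 0.10 μM α-MSH for 48 h. Melanin solubilized in 2 N NaOH–10% DMSO and read at 405 nm. Expressed as % of DMSO-treated cells (DMSO 2 μL·mL−1). Mean ± SD, n = 3.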

SK-BR-3 = assay: Cytotoxicity against human SKBR3 cells assessed as reduction in cell viability after 48 hrs by MTT assay; format: functional, cell-based; details: SK-BR-3, 48 h
How it was run: (§2)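 Cells exposed to compounds from 1 × 10−4 to 1 × 10−6 M for 48 h. Viability read by MTT. IC50 derived from five concentrations, each run in triplicate.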

HL-60 = assay: Cytotoxicity against human HL60 cells assessed as reduction in cell viability after 48 hrs by MTT assay; format: functional, cell-based; details: HL-60, 48 h; how it was run: as §2
[3] = Cytotoxicity against non-stimulated mouse B16F10 cells assessed as cell viability at 100 uM relative to control; format: cell-based, B16-F10; details: read-out: Activity
How it was run: (§3)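 B16 melanoma cells tested for viability at 10 or 100 μM. Absorbance read at 570 nm (test) minus 630 nm (reference). Expressed as % of DMSO control (DMSO 2 μL·mL−1). Mean ± SD, n = 3.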

WI-38 = assay: Cytotoxicity against human WI38 cells assessed as reduction in cell viability after 48 hrs by MTT assay; format: cell-based; details: WI-38, 48 h; how it was run: as §2
A549 = assay: Cytotoxicity against human A549 cells assessed as reduction in cell viability after 48 hrs by MTT assay; format: functional, cell-based; details: A549, 48 h; how it was run: as §2
B16-F10 [4] = assay: Selectivity index, ratio of compound effect for cytotoxicity against non-stimulated mouse B16F10 cells assessed as cell viability at 100 uM to compound effect for inhibition of alpha-MSH-stimulated melanogenesis in mouse B16F10 cells assessed as melanin content at 100 uM
AZ-521 cell line = assay: Cytotoxicity against human AZ-521 cells assessed as reduction in cell viability after 48 hrs by MTT assay; format: functional, cell-based; details: AZ-521, 48 h; how it was run: as §2
[5] = Selectivity index, ratio of IC50 for human […] cells to IC50 for human A549 cells
How it was run: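 Selectivity index equals the IC50 against WI38 normal cells divided by the IC50 against A549 cells.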

B16-F10 [6] = assay: Inhibition of alpha-MSH-stimulated melanogenesis in mouse B16F10 cells assessed as melanin content at 10 uM measured after 48 hrs relative to control; format: functional; set-up: scale not given: the % may be the effect or the level left; how it was run: as §1
[7] = Cytotoxicity against non-stimulated mouse B16F10 cells assessed as cell viability at 10 uM relative to control; format: cell-based, B16-F10; details: read-out: Activity; how it was run: as §3

C=C[C@@](C)(O)CC/C=C(\C)C(=O)O[C@H]1[C@H](O)[C@@H](O)[C@H](O[C@](C)(C=C)CCCC(C)C(=O)O[C@H]2C[C@]3(C(=O)O[C@@H]4O[C@H](CO)[C@@H](O)[C@H](O)[C@H]4O[C@@H]4O[C@@H](C)[C@H](O[C@@H]5O[C@@H](CO)[C@H](O)[C@H]5O)[C@@H](O[C@@H]5O[C@H](CO)[C@@H](O)[C@H](O)[C@H]5O)[C@H]4O)CC[C@]4(C)C(=CC[C@@H]5[C@@]6(C)CC[C@H](O[C@@H]7O[C@H](CO[C@@H]8OC[C@H](O)[C@H](O)[C@H]8O[C@@H]8OC[C@@H](O)[C@H](O)[C@H]8O)[C@@H](O)[C@H](O)[C@H]7O[C@@H]7O[C@H](CO)[C@@H](O)[C@H](O)[C@H]7O)C(C)(C)[C@@H]6CC[C@]54C)[C@@H]3CC2(C)C)O[C@@H]1C (stereo not given in full)
Ratio (B16-F10 [1]): 0.81
Activity (B16-F10 [2]): 75.2%
IC50 (SK-BR-3): 1.1 µM
IC50 (HL-60): 0.5 µM
viability at 100 µM [3]: 102%
IC50 (WI-38): 2.2 µM
IC50 (A549): 0.66 µM
Ratio (B16-F10 [4]): 0.74
IC50 (AZ-521 cell line): 0.4 µM
Ratio IC50 [5]: 3.4
Activity (B16-F10 [6]): 89.2%
viability at 10 µM [7]: 110%

C=C[C@@](C)(O)CC/C=C(\C)C(=O)O[C@H]1[C@H](O)[C@@H](O)[C@H](O[C@](C)(C=C)CCCC(C)C(=O)O[C@H]2C[C@]3(C(=O)O[C@@H]4O[C@H](CO)[C@@H](O)[C@H](O)[C@H]4O[C@@H]4O[C@@H](C)[C@H](O[C@@H]5O[C@@H](CO)[C@H](O)[C@H]5O)[C@@H](O[C@@H]5O[C@H](CO)[C@@H](O)[C@H](O)[C@H]5O)[C@H]4O)CC[C@]4(C)C(=CC[C@@H]5[C@@]6(C)CC[C@H](O[C@@H]7O[C@H](CO[C@@H]8O[C@H](C)[C@H](O)[C@H](O)[C@H]8O[C@@H]8OC[C@@H](O)[C@H](O)[C@H]8O)[C@@H](O)[C@H](O)[C@H]7O[C@@H]7O[C@H](CO)[C@@H](O)[C@H](O)[C@H]7O)C(C)(C)[C@@H]6CC[C@]54C)[C@@H]3CC2(C)C)O[C@@H]1C (stereo not given in full)
Ratio (B16-F10 [1]): 0.79
Activity (B16-F10 [2]): 79.6%
IC50 (SK-BR-3): 2.6 µM
IC50 (HL-60): 0.6 µM
viability at 100 µM [3]: 104%
IC50 (WI-38): 4.8 µM
IC50 (A549): 1.8 µM
Ratio (B16-F10 [4]): 0.77
IC50 (AZ-521 cell line): 0.6 µM
Ratio IC50 [5]: 2.7
Activity (B16-F10 [6]): 86.5%
viability at 10 µM [7]: 110%

OC[C@H]1O[C@@H](Oc2ccc(O)cc2)[C@H](O)[C@@H](O)[C@@H]1O [ARBUTIN]
Ratio (B16-F10 [1]): 0.91
Activity (B16-F10 [2]): 81.5%
viability at 100 µM [3]: 101%
Ratio (B16-F10 [4]): 0.81
Activity (B16-F10 [6]): 92.7%
viability at 10 µM [7]: 102%
